Results from ChEMBL document CHEMBL1165965, “Synthesis and structure-activity relationships of 1,2,3,4-tetrahydropyrido[2,3-b]pyrazines as potent and selective inhibitors of the anaplastic lymphoma kinase” (Bioorg Med Chem, 2010).
pIC50: −log10 of the molar value.

Assays:
[1] = target: Ribosomal protein S6 kinase alpha-1 (Homo sapiens) (UniProt Q15418); test: Inhibition of RPS6KA1 C-terminal domain2 at 1 uM
[2] = target: ALK tyrosine kinase receptor (Homo sapiens, UniProt Q9UM73); test: Inhibition of ALK by time-resolved fluorescence assay
ALK tyrosine kinase receptor, sequence (Q9UM73 whole entry): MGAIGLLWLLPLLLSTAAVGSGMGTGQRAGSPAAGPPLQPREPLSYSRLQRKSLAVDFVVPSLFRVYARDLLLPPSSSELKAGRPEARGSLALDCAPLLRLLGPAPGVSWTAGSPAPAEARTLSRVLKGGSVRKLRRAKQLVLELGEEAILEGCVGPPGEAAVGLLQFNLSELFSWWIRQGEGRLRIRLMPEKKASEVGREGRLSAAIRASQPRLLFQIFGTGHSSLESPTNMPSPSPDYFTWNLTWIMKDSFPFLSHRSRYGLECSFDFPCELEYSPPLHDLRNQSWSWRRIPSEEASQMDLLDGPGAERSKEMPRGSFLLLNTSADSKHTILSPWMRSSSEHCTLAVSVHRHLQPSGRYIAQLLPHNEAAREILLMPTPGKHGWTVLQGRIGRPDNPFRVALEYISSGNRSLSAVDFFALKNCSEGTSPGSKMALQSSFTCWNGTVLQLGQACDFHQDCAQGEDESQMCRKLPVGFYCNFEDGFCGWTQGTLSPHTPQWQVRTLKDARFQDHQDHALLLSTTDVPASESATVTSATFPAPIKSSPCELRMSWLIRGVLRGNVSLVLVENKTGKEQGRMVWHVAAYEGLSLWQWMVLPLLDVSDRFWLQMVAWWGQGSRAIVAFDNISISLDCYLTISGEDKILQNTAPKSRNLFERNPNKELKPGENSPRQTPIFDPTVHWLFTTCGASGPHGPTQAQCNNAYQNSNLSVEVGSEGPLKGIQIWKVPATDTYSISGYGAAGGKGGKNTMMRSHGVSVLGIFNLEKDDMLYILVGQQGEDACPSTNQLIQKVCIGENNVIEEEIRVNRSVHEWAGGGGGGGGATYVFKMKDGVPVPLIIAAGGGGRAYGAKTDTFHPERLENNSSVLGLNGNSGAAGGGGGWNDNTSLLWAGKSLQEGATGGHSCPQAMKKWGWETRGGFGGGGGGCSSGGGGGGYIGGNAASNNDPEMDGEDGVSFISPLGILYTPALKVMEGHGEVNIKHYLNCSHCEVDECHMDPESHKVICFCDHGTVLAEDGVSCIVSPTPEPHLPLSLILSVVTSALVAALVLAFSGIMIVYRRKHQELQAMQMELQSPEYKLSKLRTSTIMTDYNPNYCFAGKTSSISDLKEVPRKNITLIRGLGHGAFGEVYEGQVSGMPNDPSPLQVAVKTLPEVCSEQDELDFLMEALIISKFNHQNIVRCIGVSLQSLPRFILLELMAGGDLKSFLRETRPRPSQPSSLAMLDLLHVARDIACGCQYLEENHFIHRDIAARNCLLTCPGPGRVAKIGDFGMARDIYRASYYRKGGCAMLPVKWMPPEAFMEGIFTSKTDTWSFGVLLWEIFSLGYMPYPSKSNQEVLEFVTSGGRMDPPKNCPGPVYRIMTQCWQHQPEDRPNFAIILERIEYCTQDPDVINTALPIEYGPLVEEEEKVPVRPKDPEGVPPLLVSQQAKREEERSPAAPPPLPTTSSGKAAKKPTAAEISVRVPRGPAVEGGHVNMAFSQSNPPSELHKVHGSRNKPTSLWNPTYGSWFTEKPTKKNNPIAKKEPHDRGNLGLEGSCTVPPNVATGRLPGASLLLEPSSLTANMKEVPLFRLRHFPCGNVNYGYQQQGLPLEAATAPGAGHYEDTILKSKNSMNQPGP
How it was run: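 Baculovirus-expressed ALK (30 ng/ml) on plates coated with GST–PLC-gamma substrate in TBS. Reaction ran 15 min at 37 °C. Europium-labeled anti-phosphotyrosine antibody was added for 1 h at 37 °C, then enhancement solution for 30 min, and TRF was read. IC50 came from a variable-slope sigmoidal fit of % inhibition vs log concentration.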

[3] = target: G protein-coupled receptor kinase 4 (Homo sapiens) (UniProt P32298); test: Inhibition of GRK4 at 1 uM
G protein-coupled receptor kinase 4 (Homo sapiens), sequence (P32298 whole entry, looked up): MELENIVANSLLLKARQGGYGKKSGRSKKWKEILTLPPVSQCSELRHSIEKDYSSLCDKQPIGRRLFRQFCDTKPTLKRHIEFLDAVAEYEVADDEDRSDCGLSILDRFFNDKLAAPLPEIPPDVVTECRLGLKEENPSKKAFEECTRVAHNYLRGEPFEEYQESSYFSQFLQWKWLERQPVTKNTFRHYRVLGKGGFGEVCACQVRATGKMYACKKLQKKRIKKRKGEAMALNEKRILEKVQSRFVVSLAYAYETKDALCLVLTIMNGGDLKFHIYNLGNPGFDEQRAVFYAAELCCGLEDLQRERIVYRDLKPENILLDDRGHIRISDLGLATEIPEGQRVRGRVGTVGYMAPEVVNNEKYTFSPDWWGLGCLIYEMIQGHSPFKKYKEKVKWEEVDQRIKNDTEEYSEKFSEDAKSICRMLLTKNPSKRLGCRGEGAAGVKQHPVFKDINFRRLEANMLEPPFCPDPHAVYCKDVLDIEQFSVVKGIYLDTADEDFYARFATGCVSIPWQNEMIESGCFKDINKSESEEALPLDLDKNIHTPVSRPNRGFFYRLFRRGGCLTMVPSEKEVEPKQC

[4] = target: Insulin receptor-related protein (Homo sapiens) (UniProt P14616); test: Inhibition of INSRR at 1 uM
Insulin receptor-related protein (Homo sapiens), sequence (P14616 27-742 limits assumed): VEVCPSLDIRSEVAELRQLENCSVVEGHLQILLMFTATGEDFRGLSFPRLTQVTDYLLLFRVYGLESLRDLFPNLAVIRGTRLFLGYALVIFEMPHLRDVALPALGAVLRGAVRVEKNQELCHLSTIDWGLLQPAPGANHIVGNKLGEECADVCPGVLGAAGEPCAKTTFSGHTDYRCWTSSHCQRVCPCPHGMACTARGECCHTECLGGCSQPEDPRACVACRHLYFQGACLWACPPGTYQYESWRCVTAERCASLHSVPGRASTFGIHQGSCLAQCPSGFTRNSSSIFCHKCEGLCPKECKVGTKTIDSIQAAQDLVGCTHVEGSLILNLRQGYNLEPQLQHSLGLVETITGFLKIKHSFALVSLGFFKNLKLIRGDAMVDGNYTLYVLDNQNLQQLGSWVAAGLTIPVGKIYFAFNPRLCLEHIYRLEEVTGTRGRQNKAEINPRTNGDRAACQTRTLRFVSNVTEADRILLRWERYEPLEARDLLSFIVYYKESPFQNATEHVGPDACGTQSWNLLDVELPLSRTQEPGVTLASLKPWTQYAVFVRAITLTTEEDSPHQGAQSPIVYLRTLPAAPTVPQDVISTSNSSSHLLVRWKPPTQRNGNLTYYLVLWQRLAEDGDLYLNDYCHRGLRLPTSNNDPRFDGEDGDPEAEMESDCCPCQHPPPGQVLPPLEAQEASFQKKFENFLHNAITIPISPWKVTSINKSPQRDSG
Insulin receptor-related protein (Homo sapiens), sequence (P14616 747-1297 limits assumed): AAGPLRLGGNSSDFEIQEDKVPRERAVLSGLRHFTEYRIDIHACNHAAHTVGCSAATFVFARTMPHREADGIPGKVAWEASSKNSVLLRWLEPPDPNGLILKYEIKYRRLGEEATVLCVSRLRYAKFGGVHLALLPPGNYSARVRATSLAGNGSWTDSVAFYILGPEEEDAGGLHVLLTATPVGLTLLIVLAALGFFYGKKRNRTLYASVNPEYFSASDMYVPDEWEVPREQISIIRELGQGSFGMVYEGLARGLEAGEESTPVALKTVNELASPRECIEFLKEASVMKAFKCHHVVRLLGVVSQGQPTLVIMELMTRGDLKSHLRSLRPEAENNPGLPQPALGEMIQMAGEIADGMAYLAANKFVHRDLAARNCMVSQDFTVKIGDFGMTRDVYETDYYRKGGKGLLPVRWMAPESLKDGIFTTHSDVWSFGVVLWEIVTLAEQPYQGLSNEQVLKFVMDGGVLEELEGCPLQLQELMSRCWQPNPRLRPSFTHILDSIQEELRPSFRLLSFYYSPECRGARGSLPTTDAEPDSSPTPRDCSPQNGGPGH
How it was run: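 Single-concentration screen on the Ambit KINOMEscan platform, run against a panel of 250–400 kinases. Per-kinase inhibition was also summarized as S(90), the fraction of kinases inhibited by more than 90%.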

[5] = target: T1, Serine/threonine-protein kinase 36 (Homo sapiens) (UniProt Q9NRP7); test: Inhibition of STK36 at 1 uM
T1 sequence (whole entry): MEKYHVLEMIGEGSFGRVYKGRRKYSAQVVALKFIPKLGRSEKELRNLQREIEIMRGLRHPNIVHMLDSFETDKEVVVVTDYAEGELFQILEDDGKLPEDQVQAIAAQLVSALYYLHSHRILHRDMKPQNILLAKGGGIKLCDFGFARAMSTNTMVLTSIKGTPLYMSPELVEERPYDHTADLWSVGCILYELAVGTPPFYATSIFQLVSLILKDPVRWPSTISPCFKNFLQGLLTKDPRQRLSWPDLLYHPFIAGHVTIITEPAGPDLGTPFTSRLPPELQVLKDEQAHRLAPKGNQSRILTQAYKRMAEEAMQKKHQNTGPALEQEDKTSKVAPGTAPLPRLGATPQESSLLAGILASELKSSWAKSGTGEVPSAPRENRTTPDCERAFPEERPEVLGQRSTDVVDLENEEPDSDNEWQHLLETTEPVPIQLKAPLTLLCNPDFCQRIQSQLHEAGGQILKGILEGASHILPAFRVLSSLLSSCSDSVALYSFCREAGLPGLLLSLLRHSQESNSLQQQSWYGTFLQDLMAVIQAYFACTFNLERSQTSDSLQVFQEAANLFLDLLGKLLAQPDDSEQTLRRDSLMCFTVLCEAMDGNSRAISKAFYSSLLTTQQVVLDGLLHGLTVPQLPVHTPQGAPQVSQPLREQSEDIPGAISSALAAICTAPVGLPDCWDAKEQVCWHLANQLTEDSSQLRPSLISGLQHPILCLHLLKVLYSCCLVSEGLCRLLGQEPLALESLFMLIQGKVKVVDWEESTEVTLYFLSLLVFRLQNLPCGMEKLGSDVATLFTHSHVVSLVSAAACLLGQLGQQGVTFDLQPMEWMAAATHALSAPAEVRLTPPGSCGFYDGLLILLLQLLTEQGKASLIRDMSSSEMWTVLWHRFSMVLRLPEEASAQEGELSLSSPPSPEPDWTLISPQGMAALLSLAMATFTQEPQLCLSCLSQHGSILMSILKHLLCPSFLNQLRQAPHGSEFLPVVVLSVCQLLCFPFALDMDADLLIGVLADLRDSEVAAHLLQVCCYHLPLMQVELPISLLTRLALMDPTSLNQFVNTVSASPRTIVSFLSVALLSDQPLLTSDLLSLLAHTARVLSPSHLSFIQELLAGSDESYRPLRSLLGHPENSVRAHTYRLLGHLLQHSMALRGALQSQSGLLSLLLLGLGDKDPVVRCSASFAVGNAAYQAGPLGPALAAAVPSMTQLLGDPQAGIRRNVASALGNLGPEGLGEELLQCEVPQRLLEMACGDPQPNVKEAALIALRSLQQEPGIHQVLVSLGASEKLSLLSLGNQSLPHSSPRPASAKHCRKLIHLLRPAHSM

[6] = target: T2, Aurora kinase A (Homo sapiens) (UniProt O14965); test: Inhibition of AURKA at 1 uM
T2 sequence (whole entry): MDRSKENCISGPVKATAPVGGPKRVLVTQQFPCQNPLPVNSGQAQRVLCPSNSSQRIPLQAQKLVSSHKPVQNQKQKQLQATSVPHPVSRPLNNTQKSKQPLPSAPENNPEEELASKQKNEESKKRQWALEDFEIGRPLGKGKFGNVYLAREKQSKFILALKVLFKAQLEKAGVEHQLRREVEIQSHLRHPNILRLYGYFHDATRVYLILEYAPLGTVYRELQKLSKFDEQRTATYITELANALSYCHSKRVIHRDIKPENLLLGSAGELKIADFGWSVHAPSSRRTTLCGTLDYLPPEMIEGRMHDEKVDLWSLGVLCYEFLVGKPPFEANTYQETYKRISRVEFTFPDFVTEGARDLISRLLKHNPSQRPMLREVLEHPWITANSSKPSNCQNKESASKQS
How it was run: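 Ambit KINOMEscan screen at a single concentration across a 250–400 kinase panel, recorded as percent inhibition. Selectivity was expressed as S(90), the fraction of kinases inhibited >90%.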

Ribosomal protein S6 kinase alpha-1 (Homo sapiens), sequence (Q15418 whole entry, the tested form may be a part): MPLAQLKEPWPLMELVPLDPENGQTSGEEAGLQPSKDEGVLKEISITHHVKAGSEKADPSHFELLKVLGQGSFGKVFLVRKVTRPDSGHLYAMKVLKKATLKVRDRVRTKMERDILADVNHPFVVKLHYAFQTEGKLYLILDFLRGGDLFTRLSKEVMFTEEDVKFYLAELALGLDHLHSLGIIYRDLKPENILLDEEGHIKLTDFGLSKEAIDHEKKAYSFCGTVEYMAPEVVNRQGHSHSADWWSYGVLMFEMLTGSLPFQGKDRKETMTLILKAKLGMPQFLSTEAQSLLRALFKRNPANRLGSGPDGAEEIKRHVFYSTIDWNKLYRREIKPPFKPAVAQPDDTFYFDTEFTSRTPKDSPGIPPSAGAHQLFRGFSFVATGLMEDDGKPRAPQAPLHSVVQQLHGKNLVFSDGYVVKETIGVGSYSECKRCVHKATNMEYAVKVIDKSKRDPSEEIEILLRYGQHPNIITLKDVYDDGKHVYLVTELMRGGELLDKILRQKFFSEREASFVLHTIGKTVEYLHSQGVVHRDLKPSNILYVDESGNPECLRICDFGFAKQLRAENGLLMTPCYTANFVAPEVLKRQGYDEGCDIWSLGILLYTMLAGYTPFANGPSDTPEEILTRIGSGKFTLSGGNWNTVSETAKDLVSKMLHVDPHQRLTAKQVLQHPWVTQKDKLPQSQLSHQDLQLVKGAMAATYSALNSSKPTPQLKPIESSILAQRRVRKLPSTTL

SMILES	inhibition [1]	pIC50 [2]	inhibition [3]	inhibition [4]	inhibition [5]	inhibition [6]
CN1CCN(c2ccc(-c3cnc4c(c3)N(Cc3cc(Cl)ccc3C(F)(F)F)CCN4)cn2)CC1	< 50%		< 50%	< 50%	< 50%	< 50%
O=C(c1ccc(-c2cnc3c(c2)N(Cc2cc(Cl)ccc2C(F)(F)F)CCN3)cc1)N1CCCCC1	< 50%	6.92		< 50%		< 50%
O=C(O)c1ccc(-c2cnc3c(c2)N(Cc2cc(Cl)ccc2C(F)(F)F)CCN3)cc1	< 50%	5.89		< 50%		80.2%
CN1CCN(c2ccc(-c3cnc4c(c3)N(Cc3c(F)ccc(F)c3Cl)CCN4)cn2)CC1	< 50%		< 50%	< 50%	< 50%	< 50%
CN1CCN(c2ccc(-c3cnc4c(c3)N(Cc3cc(F)ccc3F)CCN4)cn2)CC1	< 50%	7.48	< 50%	< 50%	< 50%	< 50%

The remaining compounds from weak to strong by pIC50 [2], led by results:

inhibition [1]	pIC50 [2]	inhibition [3]	inhibition [4]	inhibition [5]	inhibition [6]	SMILES
< 50%	7.40		< 50%		< 50%	COC1CCN(C(=O)c2ccc(-c3cnc4c(c3)N(Cc3cc(Cl)ccc3C(F)(F)F)CCN4)cc2)CC1
< 50%	7.77	< 50%	< 50%	< 50%	68%	CC(=O)N1CCN(c2cc(-c3cnc4c(c3)N(Cc3cc(Cl)ccc3C(F)(F)F)CCN4)ccn2)CC1
< 50%	7.96	< 50%	< 50%	< 50%	< 50%	CN1CCN(c2ccc(-c3cnc4c(c3)N(Cc3cc(Cl)ccc3Cl)CCN4)cn2)CC1
< 50%	8.00	< 50%	< 50%	< 50%	68%	FC(F)(F)c1ccc(Cl)cc1CN1CCNc2ncc(-c3ccnc(N4CCNCC4)c3)cc21
< 50%	8.00		< 50%		69.5%	O=C(c1ccc(-c2cnc3c(c2)N(Cc2cc(Cl)ccc2C(F)(F)F)CCN3)cc1)N1CCC(N2CCCC2)CC1
